Laboratory results taken from ChEMBL document CHEMBL1151755, “Crystal structure of the peroxisome proliferator-activated receptor gamma (PPARgamma) ligand binding domain complexed with a novel partial agonist: a new region of the hydrophobic pocket could be exploited for drug design” (J Med Chem, 2008).
Activity calls are given as the source filed them. No cut-off for these calls is given here.

Assays:
Type in all cases: cell-based
Conditions in all cases: HepG2
[1] = molecular target: T1, Peroxisome proliferator-activated receptor alpha (Homo sapiens) (UniProt Q07869); test: Agonist activity at human PPARalpha ligand binding domain expressed in human Hep G2 cells co-transfected with Gal4-DBD by luciferase reporter gene assay relative to Wy 14,643
T1 sequence (whole entry): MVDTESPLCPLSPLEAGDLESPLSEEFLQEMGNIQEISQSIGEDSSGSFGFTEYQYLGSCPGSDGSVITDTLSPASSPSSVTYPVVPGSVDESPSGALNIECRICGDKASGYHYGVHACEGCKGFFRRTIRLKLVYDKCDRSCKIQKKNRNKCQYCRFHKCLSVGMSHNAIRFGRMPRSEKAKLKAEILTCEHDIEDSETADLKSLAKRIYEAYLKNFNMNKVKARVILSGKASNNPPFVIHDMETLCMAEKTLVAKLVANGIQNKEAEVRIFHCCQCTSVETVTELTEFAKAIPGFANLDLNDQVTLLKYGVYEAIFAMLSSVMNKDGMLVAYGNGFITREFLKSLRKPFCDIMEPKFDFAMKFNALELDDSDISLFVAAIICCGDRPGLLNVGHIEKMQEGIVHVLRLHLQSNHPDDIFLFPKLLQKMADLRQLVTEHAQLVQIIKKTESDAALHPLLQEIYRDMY
How it was run: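 HepG2 cells received the Gal4-receptor LBD construct (50 ng), pGal4UAS-luciferase (100 ng) and pCMVβ (300 ng) by calcium phosphate coprecipitation for 4 h. They were then treated in serum-free DMEM/F-12 with ligand or 0.1% ethanol for 20 h. Luciferase was normalized to β-galactosidase, and efficacy was expressed as percent of the Wy 14,643 maximum (100%). Values are mean ± SEM of 3–5 experiments in triplicate.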

[2] = molecular target: T2, Peroxisome proliferator-activated receptor delta (Homo sapiens) (UniProt Q03181); test: Increase in transcriptional activity of human PPARbeta/delta ligand binding domain expressed in human Hep G2 cells co-transfected with Gal4-DBD by luciferase reporter gene assay
T2 sequence (whole entry): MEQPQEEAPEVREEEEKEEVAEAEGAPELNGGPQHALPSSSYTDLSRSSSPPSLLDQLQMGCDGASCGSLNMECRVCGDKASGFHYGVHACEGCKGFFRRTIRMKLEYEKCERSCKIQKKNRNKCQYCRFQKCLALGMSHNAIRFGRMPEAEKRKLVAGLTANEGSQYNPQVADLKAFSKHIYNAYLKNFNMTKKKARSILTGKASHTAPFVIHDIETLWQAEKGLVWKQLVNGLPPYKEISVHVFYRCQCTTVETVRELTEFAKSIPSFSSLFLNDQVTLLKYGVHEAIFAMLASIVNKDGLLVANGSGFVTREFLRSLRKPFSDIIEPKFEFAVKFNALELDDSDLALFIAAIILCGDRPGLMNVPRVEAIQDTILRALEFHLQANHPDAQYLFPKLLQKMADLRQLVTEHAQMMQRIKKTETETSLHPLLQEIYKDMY
How it was run: (§1)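 HepG2 cells transfected for 4 h by calcium phosphate coprecipitation with 100 ng pGal4UAS-luciferase, 50 ng Gal4-LBD receptor vector and 300 ng CMV-β-galactosidase plasmid for normalization. Cells were washed in PBS, then refed with serum-free DMEM/F-12 containing penicillin/streptomycin and compound or 0.1% ethanol vehicle for 20 h. Luciferase read-out was normalized to β-galactosidase. Experiments were repeated at least three times.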

[3] = molecular target: T3, Retinoic acid receptor RXR-alpha (Homo sapiens) (UniProt P19793); test: Increase in transcriptional activity of RXRalpha ligand binding domain expressed in human Hep G2 cells co-transfected with Gal4-DBD by luciferase reporter gene assay; how it was run: as §1
T3 sequence (whole entry): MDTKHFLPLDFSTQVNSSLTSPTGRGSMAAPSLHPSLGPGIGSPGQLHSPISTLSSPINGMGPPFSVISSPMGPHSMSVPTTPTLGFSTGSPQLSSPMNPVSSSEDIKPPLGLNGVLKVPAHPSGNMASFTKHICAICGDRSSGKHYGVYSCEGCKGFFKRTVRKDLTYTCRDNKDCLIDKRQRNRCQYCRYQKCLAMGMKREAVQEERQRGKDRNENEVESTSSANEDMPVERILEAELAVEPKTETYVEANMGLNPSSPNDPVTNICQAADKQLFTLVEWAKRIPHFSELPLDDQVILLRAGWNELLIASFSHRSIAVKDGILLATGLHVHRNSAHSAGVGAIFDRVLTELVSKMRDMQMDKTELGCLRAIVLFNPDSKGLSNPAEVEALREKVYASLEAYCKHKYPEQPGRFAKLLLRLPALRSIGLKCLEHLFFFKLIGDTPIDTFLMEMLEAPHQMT

[4] = molecular target: T4, Bile acid receptor (Homo sapiens) (UniProt Q96RI1); test: Increase in transcriptional activity of FXR ligand binding domain expressed in human Hep G2 cells co-transfected with Gal4-DBD by luciferase reporter gene assay; how it was run: as §1
T4 sequence (whole entry): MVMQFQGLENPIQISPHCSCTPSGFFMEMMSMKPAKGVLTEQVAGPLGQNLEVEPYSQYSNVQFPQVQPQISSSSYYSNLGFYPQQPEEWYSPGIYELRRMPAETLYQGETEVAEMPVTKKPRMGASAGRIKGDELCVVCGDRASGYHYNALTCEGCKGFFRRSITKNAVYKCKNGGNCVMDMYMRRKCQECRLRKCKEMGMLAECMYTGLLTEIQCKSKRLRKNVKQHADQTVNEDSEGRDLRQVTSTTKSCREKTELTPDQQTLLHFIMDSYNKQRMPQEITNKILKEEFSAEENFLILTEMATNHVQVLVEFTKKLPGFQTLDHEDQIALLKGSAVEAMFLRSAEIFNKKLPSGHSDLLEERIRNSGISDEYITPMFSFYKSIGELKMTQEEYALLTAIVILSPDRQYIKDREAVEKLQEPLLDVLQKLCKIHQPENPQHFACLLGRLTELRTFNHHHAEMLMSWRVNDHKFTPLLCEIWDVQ

[5] = molecular target: T5, Oxysterols receptor LXR-beta (Homo sapiens) (UniProt P55055); test: Increase in transcriptional activity of LXRbeta ligand binding domain expressed in human Hep G2 cells co-transfected with Gal4-DBD by luciferase reporter gene assay; how it was run: as §1
T5 sequence (whole entry): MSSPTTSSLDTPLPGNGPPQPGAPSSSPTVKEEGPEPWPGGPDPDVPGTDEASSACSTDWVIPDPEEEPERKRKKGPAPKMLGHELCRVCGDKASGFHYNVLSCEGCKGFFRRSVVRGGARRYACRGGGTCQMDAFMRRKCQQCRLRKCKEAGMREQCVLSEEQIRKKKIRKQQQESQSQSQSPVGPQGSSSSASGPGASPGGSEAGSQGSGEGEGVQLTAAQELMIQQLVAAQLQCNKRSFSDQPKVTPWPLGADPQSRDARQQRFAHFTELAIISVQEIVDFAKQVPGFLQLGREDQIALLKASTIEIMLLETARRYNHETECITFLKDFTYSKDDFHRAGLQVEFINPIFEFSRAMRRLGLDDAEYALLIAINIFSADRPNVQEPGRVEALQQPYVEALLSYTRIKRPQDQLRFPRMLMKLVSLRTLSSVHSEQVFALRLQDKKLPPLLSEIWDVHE

Activity [1] | Activity [2] | Activity [3] | Activity [4] | Activity [5] | Efficacy [1] | SMILES
inactive | inactive | inactive | inactive | inactive |  | O=C(O)[C@@H](Cc1ccccc1)Oc1ccc(-c2ccccc2)cc1
 | inactive | inactive | inactive | inactive | 100% | O=C(O)[C@H](Cc1ccccc1)Oc1ccc(-c2ccccc2)cc1
